Results pooled from the literature.
Compare with care: the assays were run in different laboratories.
Target: Serine/threonine-protein kinase MRCK alpha (CDC42BPA, Homo sapiens, UniProt Q5VT25)

| Compound | test | setting | remaining binding |
| --- | --- | --- | --- |
| Nc1ncc2c(n1)-c1c([nH]c3ccc(C#CC4CC4)cc13)CCCC2 | binding, competition with immobilised ligand | 1 µM | 88% |
| c1cncc(-c2cccc(Nc3nccc(NC4CCCCC4)n3)c2)c1 | binding, competition with immobilised ligand | 10 µM | 100% |
| CN(C)c1nccc(-c2cnn3ncccc23)n1 | binding | 1 µM | 100% |
| O=C(NCCCN1CCOCC1)c1ccc(Nc2nccc(-c3cc4ccccc4s3)n2)cc1 | binding, competition with immobilised ligand | 1 µM | 72% |
| O=C(NCc1ncc(C(F)(F)F)cc1Cl)c1ccc2c(c1)C1(CCS(=O)(=O)CC1)[C@@H](C1CC1)N2S(=O)(=O)c1ccc(F)cc1 | cell-free assay, competition with immobilised ligand | 1 µM | 100% |
| COc1cnc(Nc2cccc(S(N)(=O)=O)c2)nc1N1CCN(c2ccccc2)C(=O)C1 | binding, competition with immobilised ligand | 1 µM | 100% |
| CN1CCN(c2cnc3c(C4CCN(C(=O)c5ccc(OC(F)(F)F)cc5N)CC4)ncnc3c2)CC1 | cell-free assay, competition with immobilised ligand | 1 µM | 100% |
| O=C(c1ccc(Nc2nccc(-c3cc4ccccc4s3)n2)cc1)N1CCC(N2CCCC2)CC1 | binding, competition with immobilised ligand | 1 µM | 65% |
| N[C@H]1CCN(c2nccc(-c3cnn4ncccc34)n2)C1 | binding | 1 µM | 84% |
| Cc1cc(NC(=O)c2cccc(S(F)(F)(F)(F)F)c2)cc(-n2ccn3nc(-c4cccnc4)cc23)c1 | cell-free assay, competition with immobilised ligand | 1 µM | 88.5% |
| CNC(=O)[C@@H]1CC[C@@H](n2c(-c3ccc4cnccc4c3)nc3ccc(C(=O)NCc4cccc(C(N)=O)c4)cc32)C1 | binding, competition with immobilised ligand | 1 µM | 100% |
| C[C@H]1CCN(c2nccc(-c3cnn4ncccc34)n2)C1 | binding | 1 µM | 98% |
| O=C(NCCCN1CCOCC1)c1ccc(Nc2ncc(Cl)c(-c3ccc(Cl)s3)n2)cc1 | binding, competition with immobilised ligand | 1 µM | 100% |
| Cc1noc([C@H]2C[C@@H](c3ccc(C(F)(F)F)cc3)CN(C(=O)N3CCS(=O)(=O)C3)C2)n1 | cell-free assay, competition with immobilised ligand | 1 µM | 100% |
| CN(CCCC(F)(F)F)c1nccc(-c2cnn3ncccc23)n1 | binding | 1 µM | 100% |
| COc1ncc2cc3ccccc3nc2c1C#N | cell-free assay, competition with immobilised ligand | 5 µM | 100% |
| NS(=O)(=O)c1cc(NC(=O)Cc2ccccc2)ccc1Oc1cccc(Cl)c1 | cell-free assay, competition with immobilised ligand | 1 µM | 91% |
| CN(c1nccc(-c2cnn3ncccc23)n1)C1CC1 | binding | 1 µM | 100% |
| Cc1cc(-n2nc(Cc3cc(F)cc(C(F)(F)F)c3)nc2C)ccc1C(N)=O | cell-free assay, competition with immobilised ligand | 1 µM | 100% |
| CN(C)c1nccc(-c2cnc3ncccn23)n1 | binding | 1 µM | 83% |
| C[C@@]1(Cc2ccc(C#N)cc2)C(=O)N(c2cc(Cl)cc(Cl)c2)c2ncc(C(=O)NC3(c4nc(C5CCC5)no4)CC3)n21 | cell-free assay, competition with immobilised ligand | 1 µM | 100% |
| O=C(Nc1c[nH]nc1C(=O)NC1CCNCC1)c1cc(F)cc(F)c1 | binding, competition with immobilised ligand | 1 µM | 95% |
